AHR act: human AHR activation; P35869; AHR-responsive luciferase reporter cells, luminescence; activation, % at 5 µM; actives 2.5% (n = 320,000); in the data active means activation above about 47%
SR-BI DiI inh: blocks mouse SR-BI lipid uptake from DiI-HDL; Q61009; ldlA[mSR-BI] CHO cells, DiI-HDL uptake fluorescence, 3 h; inhibition, % at 12.5 µM; actives 0.96% (n = 320,000);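 active means mean replicate inhibition of at least 70% and a set share of replicates each scoring 70 or more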
Lipid droplet: modulators of hepatic lipid droplet formation; AID 1656; inhibition, % at 6.5 µM; AML12 mouse hepatocytes, oleate lipid droplets, BODIPY imaging; actives 0.4% (n = 240,000);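 active means lipid droplet intensity inhibited by at least 50%, with more than 500 cells counted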
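Test system: AML12 mouse liver cells; schedule: overnight exposure; technique: high-content imaging of BODIPY-stained droplets and DAPI nuclei; read-out: % inhibition of corrected integrated BODIPY droplet signal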
Yeast superoxide: lowers age-related superoxide in aged yeast cells; AID 2690; actives 0.18% (n = 330,000); S. cerevisiae aged cells, superoxide DHE fluorescence; stronger effect = lower value; superoxide response (% of plate mean), % at 10 µM;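 active means superoxide response under a set limit, about three screen SD below normal, cut at about 65% in these data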;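 further: yeast aged for seven days with compound at 30 °C before DHE staining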
SR-BI uptake up: activators of SR-BI mediated HDL lipid uptake; CHO ldlA[mSR-BI] cells, DiI-HDL uptake fluorescence, 3 h; 100 = double the neutral-control signal; activation, % at 12.5 µM; actives 0.096% (n = 320,000);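 active means mean replicate activation of at least 60% and every replicate at or above 60%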
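material = CHO ldlA[mSR-BI] cells | medium = Ham's F12 with 0.5% BSA, HEPES 25 mM, pH 7.4 | reagent = fluorescent DiI-HDL, 10 µg/mL final | compound dosing = single-point compound dose | incubation = 3 h, 37 °C | measured by = bottom-read fluorescence, 550/595 nm | measure = HDL uptake via cellular fluorescence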
SMARCA2 act: SMARCA2 function activation, primary screen. actives 1% (n = 370,000). activation, % at 9.1 µM. MG213 cells, MMTV-luciferase reporter, dexamethasone, overnight; in the data active means activation above about 7.8%
AHR act confirm: human AHR activation, confirmation; shares compounds with AHR act; human cells, AHR-responsive luciferase reporter, luminescence; activation, % at 9 µM; actives 87% (n = 2,300); AID 2845; in the data active means activation above about 49%;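 further: HepG2 hepatoma cells carrying a DRE-driven firefly luciferase reporter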
PXR counter: activates human PXR in AHR activator counter-screen. shares compounds with AHR act. cell-based PXR reporter, luciferase luminescence. activation, % at 11.6 µM. actives 88% (n = 2,300). AID 434939; in the data active means activation above about 11%;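 further: human hepatoma DPX-2 cells expressing full-length human PXR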
Target sequence (O75469 whole entry, looked up): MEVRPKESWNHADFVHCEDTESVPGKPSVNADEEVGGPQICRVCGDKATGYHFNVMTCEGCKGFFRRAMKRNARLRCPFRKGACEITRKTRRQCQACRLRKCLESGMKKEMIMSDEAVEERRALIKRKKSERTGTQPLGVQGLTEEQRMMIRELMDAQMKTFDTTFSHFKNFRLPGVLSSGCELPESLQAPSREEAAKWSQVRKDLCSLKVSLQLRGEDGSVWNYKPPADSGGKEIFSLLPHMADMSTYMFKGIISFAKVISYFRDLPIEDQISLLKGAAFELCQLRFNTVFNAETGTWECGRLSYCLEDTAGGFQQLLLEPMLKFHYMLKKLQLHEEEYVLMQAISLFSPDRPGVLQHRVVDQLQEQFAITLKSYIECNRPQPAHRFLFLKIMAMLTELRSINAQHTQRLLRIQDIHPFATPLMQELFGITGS
Of the large screens only hits and unclear results are named; the others gave an inactive call (follow-up assays come after a bar, where shown). This is a sample that favours compounds with a hit; in the whole collection about 4.3% have one here.

O=S1(=O)c2ccc(N3CCCC3)cc2Oc2ccccc2CN1Cc1cn(Cc2ccc(C(F)(F)F)cc2)nn1	none (no result: AHR act, SR-BI DiI inh, Lipid droplet, Yeast superoxide, SR-BI uptake up)
C#CCn1c(O)c(N=NC(=O)CNC(=O)/C=C/c2ccccc2)c2ccccc21	AHR act 91 | AHR act confirm 107 | PXR counter 52
Cc1ccc(NCN2C(=O)c3ccccc3C2=O)c(C)n1	none (no result: AHR act, SR-BI DiI inh, Lipid droplet, Yeast superoxide, SR-BI uptake up)
CCn1c(-c2sc(-c3ccccc3)nc2C)n[nH]c1=S	AHR act 81.0 | AHR act confirm 118.9 | PXR counter 18.5
O=C(Nc1ccc(F)cc1Cl)C1CCCN1S(=O)(=O)c1cccc2cccnc12 (configuration not stated)	none (no result: AHR act, SR-BI DiI inh, Lipid droplet, Yeast superoxide, SR-BI uptake up)
S=c1[nH]nc(-c2cc(-c3ccccc3)n[nH]2)n1/N=C/c1cccs1	AHR act 132.4 (no result: SR-BI DiI inh, SR-BI uptake up) | AHR act confirm 128.3 | PXR counter 38.9
c1ccc(Nc2nc3ccccc3n3nnnc23)cc1	none
CN(C)c1ccc([C@@H]2[C@@H]([N+](=O)[O-])[C@H]3C=Cc4ccccc4N3[C@H]2C(=O)c2ccc(Cl)cc2)cc1	AHR act 107 | AHR act confirm 98 | PXR counter 72
Clc1ccc2nc(-c3ccc(Cl)nc3)[nH]c2c1	AHR act 87.1 | AHR act confirm 137.9 | PXR counter inactive
[O-][n+]1c2ccccc2c2n1CCN1CCOC21c1ccc(Cl)cc1 (configuration not stated)	AHR act 80.2 (no result: Lipid droplet) | AHR act confirm 117.9 | PXR counter 64.7
Cc1nc2nc(-c3cccnc3)nn2c(C)c1Cl	AHR act 98 | AHR act confirm 112 | PXR counter 29
COC(=O)[C@@]12CCCCC3=C1N(CCC3)C(=O)[C@H]2CC(=O)NCc1cccc(C(F)(F)F)c1	none (no result: AHR act, SR-BI DiI inh, Lipid droplet, Yeast superoxide, SR-BI uptake up)
COc1ccc(Cc2c(-c3cccc(Br)c3)nc3ccc(Br)cn23)c(C)c1	none (no result: AHR act, SR-BI DiI inh, Lipid droplet, Yeast superoxide, SR-BI uptake up)
O=C(CSc1nc2ccccc2n1CC(=O)N1CCCC1)Nc1ccc2c(c1)OCO2	none
c1ccc(N2CCN(c3nc4cc5c(cc4s3)OCO5)CC2)cc1	none
CCCCCCOC(=O)C[N+](C)(C)CCOC1CC2CCC1(C)C2(C)C (configuration not stated)	none
COc1ccc(Nc2nc3cc(C)ccc3cc2C#N)cc1	AHR act 107.6 | AHR act confirm 93.7 | PXR counter 14.9
Cc1ccsc1/C=N/n1c(-c2ccccc2)n[nH]c1=S	AHR act 80.2 | AHR act confirm 67.6 | PXR counter 46.2
O=C(CC1Nc2ccccc2NC1=O)Nc1ccc2c(c1)OCO2 (configuration not stated)	AHR act 153 | AHR act confirm 137 | PXR counter 24
O=[N+]([O-])c1cnc(Nc2ccc(Cl)cn2)c([N+](=O)[O-])c1	AHR act 138.7 | AHR act confirm 80.0
CC(=O)N1N=C2c3ccccc3CCC2C1c1ccc(F)cc1 (configuration not stated)	AHR act 98.9 (no result: SR-BI DiI inh, SR-BI uptake up) | AHR act confirm 107.7 | PXR counter 28.7
COC(=O)[C@]12C[C@H](CC(=O)NCCCCc3ccccc3)C(=O)N(Cc3ccco3)C1=C[C@H](C1CCCC1)O[C@@H]2C	none (no result: AHR act, SR-BI DiI inh, Lipid droplet, Yeast superoxide, SR-BI uptake up)
Fc1ccc(/C=N/NC(=S)Nc2ccc(Cl)cc2Cl)cc1	AHR act 84.0 (no result: SR-BI DiI inh, SR-BI uptake up) | AHR act confirm 107.2 | PXR counter inactive
CCOC(=O)C1(Cc2ccccc2)CCN(Cc2ccc(C(F)(F)F)cc2)CC1	none (no result: AHR act, SR-BI DiI inh, Lipid droplet, Yeast superoxide, SR-BI uptake up)
CCc1cc2cc(OC)ccc2nc1SCC(=O)NNC(=O)c1ccco1	AHR act 82 | AHR act confirm inactive | PXR counter 14
Cc1cc(=O)n(CC(=O)NC2CC2)c2c1c(C)nn2-c1ccccc1	AHR act 88 (no result: SMARCA2 act) | AHR act confirm 84 | PXR counter 77
CCn1c(SCC(=O)Nc2ccc3c(c2)OCO3)nc2ccccc21	AHR act 93.0 | AHR act confirm inactive | PXR counter 82.3
C/C(=N\NC(=S)Nc1cccc(C)c1)c1ccccc1	AHR act 84.4 (no result: Lipid droplet) | AHR act confirm 110.9 | PXR counter 41.9
CCCCOCCCNC(=O)C[C@@H]1C(=O)N(Cc2ccc(OC)cc2)/C2=C/CCCCC[C@@]21C(=O)OCC	none (no result: AHR act, SR-BI DiI inh, Lipid droplet, Yeast superoxide, SR-BI uptake up)
CCOC(=O)CCCNC(=O)OC1CC2CC1[C@H]1CCCCN1[C@H]2Cc1ccccc1 (some centres not stated)	none (no result: AHR act, SR-BI DiI inh, Lipid droplet, Yeast superoxide, SR-BI uptake up)
COc1cc(C=Nn2c(-c3ccccc3F)n[nH]c2=S)ccc1OCc1ccccc1	none (no result: AHR act, SR-BI DiI inh, Lipid droplet, Yeast superoxide, SR-BI uptake up)
COC(=O)C1=C(C)N(Cc2cccc(C(F)(F)F)c2)C(=NCC2CC2)NC1c1cccc(Cl)c1 (configuration not stated)	none (no result: AHR act, SR-BI DiI inh, Lipid droplet, Yeast superoxide, SR-BI uptake up)
O=C(Nc1ccc(Nc2ccccc2)cc1)c1ccc(F)cc1	none (no result: Lipid droplet)
Clc1ccccc1Cn1nnc(-c2cccs2)n1	AHR act 117.0 | AHR act confirm 149.6 | PXR counter 37.4
Cc1cc(=O)n(CC(=O)NCCN2CCOCC2)c2c1c(C)nn2-c1ccccc1	none (no result: SMARCA2 act)
CC(C)[C@H](NC(=O)c1ccccc1)C(=O)N1CCC[C@H]1C(=O)NCCc1ccccc1Cl	none (no result: AHR act, SR-BI DiI inh, Lipid droplet, Yeast superoxide, SR-BI uptake up)
O=C(Nc1nc2ccc(Cl)cc2s1)c1ccc(Br)o1	none
O=C(Nc1ccccc1C(=O)Nc1ccccc1)c1ccccc1F	AHR act 83 | AHR act confirm 65 | PXR counter 41
COC(=O)C1=C(C)N(CC(C)C)C(=S)NC1c1ccc(Cl)cc1 (configuration not stated)	none (no result: AHR act, SR-BI DiI inh, Lipid droplet, Yeast superoxide, SR-BI uptake up)
CN(C)Cc1c(-c2ccc(Cl)cc2)nc2ccc(Cl)cn12	AHR act 133 | AHR act confirm 109 | PXR counter 12
Fc1ccc(N/N=C2/CC(c3ccccc3)Oc3ccccc32)c(F)c1 (configuration not stated)	AHR act 97.6 | AHR act confirm 89.9 | PXR counter 26.2
Cc1ccc(NC(=O)c2cccc(C(F)(F)F)c2)cc1NC(=O)c1[nH]cnc1C(N)=O	AHR act 119 (no result: Lipid droplet) | AHR act confirm 114 | PXR counter 57
CN(C)CCCNc1nc(-c2ccc(Cl)cc2)nc2ccccc12	AHR act 114.0 | AHR act confirm 77.2 | PXR counter 26.3
O=C(Nc1cccc2ccccc12)C1CCN(C(=O)NCc2ccccc2)CC1	none (no result: Lipid droplet)

Screens: PubChem BioAssay, several laboratories
